Assay [1] deals with ATH-8 cell line. Description: Compound was evaluated for cytotoxicity by HIV cytopathic effect assay performed with ATH8 cells at a concentration of 5(uM). The assay is classed as functional, Homo sapiens. The method, boiled down:
(§1)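 Uninfected control ATH8 cells (2×10^5) were polybrene-treated and cultured in 2 mL IL-2-containing medium with or without compound at 37 °C in 5% CO2. Viable cells were counted by trypan blue exclusion on a hemocytometer at days 5–7. % cytotoxicity = 100 × [1 − (viable cells with nucleoside ÷ viable cells cultured alone)].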

Assay [2] can be described thus: Compound was evaluated for the protective effect against HTLV-III/LAV (HIV) pathogenesis at a concentration of 0.5(uM). The assay is classed as functional. The method, boiled down:
(§2)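 ATH8 cells (2×10^5) were polybrene-treated, then exposed to HTLV-IIIB (2000 virus particles/cell) for 45 min. They were resuspended in 2 mL IL-2-containing medium with or without compound and incubated at 37 °C in 5% CO2. Viable cells were counted by trypan blue exclusion on days 5–7. % protection compared infected treated, infected untreated, and uninfected cells.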

Assay [3] concerns ATH-8 cell line. Description: Compound was evaluated for cytotoxicity by HIV cytopathic effect assay performed with ATH8 cells at a concentration of 50(uM). The assay is classed as functional, Homo sapiens. The method, boiled down:
as §1

The test system of assay [4] is ATH-8 cell line. Put plainly: Compound was evaluated for cytotoxicity by HIV cytopathic effect assay performed with ATH8 cells at a concentration of 0.5(uM). The format is functional, Homo sapiens. The gist of the method: as §1
On the technique in general: Protection from cytopathic effect is a common read-out in antiviral testing.

A short description of assay [5]: Compound was evaluated for the protective effect against HTLV-III/LAV (HIV) pathogenesis at a concentration of 50(uM). The assay is classed as functional. The gist of the method:
as §2

Assay [6] is described as follows: Compound was evaluated for the protective effect against HTLV-III/LAV (HIV) pathogenesis at a concentration of 0.05(uM). The format is functional. The gist of the method:
as §2

Assay [7] can be described thus: Compound was evaluated for the protective effect against HTLV-III/LAV (HIV) pathogenesis at a concentration of 5(uM). The format is functional. The gist of the method: as §2
The test system of assay [8] is ATH-8 cell line. Description: Compound was evaluated for cytotoxicity by HIV cytopathic effect assay performed with ATH8 cells at a concentration of 0.05(uM). The assay is classed as functional, Homo sapiens. The gist of the method:
as §1

The test system of assay [9] is ATH-8 cell line. Description: (§3) Compound was evaluated for cytotoxicity by HIV cytopathic effect assay performed with ATH8 cells at a concentration of 10(uM). The format is functional, Homo sapiens. The method, boiled down:
as §1

A short description of assay [10]: Compound was evaluated for the protective effect against HTLV-III/LAV (HIV) pathogenesis at a concentration of 1(uM). The format is functional. The method, boiled down: as §2
The subject of assay [11] is ATH-8 cell line. Put plainly: Compound was evaluated for cytotoxicity by HIV cytopathic effect assay performed with ATH8 cells at a concentration of 1(uM). The format is functional, Homo sapiens. The gist of the method: as §1
Assay [12] is described as follows: Compound was evaluated for the protective effect against HTLV-III/LAV (HIV) pathogenesis at a concentration of 10(uM). The format is functional. The method, boiled down:
as §2

Assay [13] has as its system ATH-8 cell line. Put plainly: Compound was evaluated for cytotoxicity by HIV cytopathic effect assay performed with ATH8 cells at a concentration of 200(uM). The format is functional, Homo sapiens. The gist of the method:
as §1

A short description of assay [14]: Compound was evaluated for the protective effect against HTLV-III/LAV (HIV) pathogenesis at a concentration of 100(uM). The assay is classed as functional. The method, boiled down: as §2
Assay [15] is described as follows: Compound was evaluated for the protective effect against HTLV-III/LAV (HIV) pathogenesis at a concentration of 200(uM). The format is functional. The method, boiled down:
as §2

For assay [16], the system named is ATH-8 cell line. Description: Compound was evaluated for cytotoxicity by HIV cytopathic effect assay performed with ATH8 cells at a concentration of 100(uM). The assay is classed as functional, Homo sapiens. The method, boiled down:
as §1

The subject of assay [17] is ATH-8 cell line. Description: Compound was evaluated for cytotoxicity by HIV cytopathic effect assay performed with ATH8 cells at a concentration of 2(uM). The format is functional, Homo sapiens. The method, boiled down:
as §1

The nature of assay [18]: Compound was evaluated for the protective effect against HTLV-III/LAV (HIV) pathogenesis at a concentration of 2(uM). The format is functional. The gist of the method:
as §2

Assay [19] is described as follows: Compound was evaluated for the protective effect against HTLV-III/LAV (HIV) pathogenesis at a concentration of 30(uM). The format is functional. The method, boiled down: as §2
Assay [20] has as its system ATH-8 cell line. Put plainly: Compound was evaluated for cytotoxicity by HIV cytopathic effect assay performed with ATH8 cells at a concentration of 30(uM). The format is functional, Homo sapiens. The gist of the method: as §1
The test system of assay [21] is ATH-8 cell line. Put plainly: Compound was evaluated for cytotoxicity by HIV cytopathic effect assay performed with ATH8 cells at a concentration of 1000(uM). The format is functional, Homo sapiens. The method, boiled down: as §1
The test system of assay [22] is ATH-8 cell line. Described as §3. The assay is classed as functional. The method, boiled down: as §1
The test system of assay [23] is ATH-8 cell line. Description: Compound was evaluated for cytotoxicity by HIV cytopathic effect assay performed with ATH8 cells at a concentration of 500(uM). The format is functional, Homo sapiens. The method, boiled down: as §1
Assay [24] is described as follows: Compound was evaluated for the protective effect against HTLV-III/LAV (HIV) pathogenesis at a concentration of 2000(uM). The format is functional. The gist of the method:
as §2

Assay [25] in a line: Compound was evaluated for the protective effect against HTLV-III/LAV (HIV) pathogenesis at a concentration of 500(uM). The assay is classed as functional. The method, boiled down:
as §2

Assay [26] has as its system ATH-8 cell line. Put plainly: Compound was evaluated for cytotoxicity by HIV cytopathic effect assay performed with ATH8 cells at a concentration of 2000(uM). The format is functional, Homo sapiens. The gist of the method:
as §1

Assay [27] can be described thus: Compound was evaluated for the protective effect against HTLV-III/LAV (HIV) pathogenesis at a concentration of 1000(uM). The format is functional. The method, boiled down: as §2

As to `Nc1nc(=O)n([C@@H]2CC[C@H](CO)O2)cc1F`, the Cytotoxicity was found to be 0% in the assay with ATH-8 cell line [1], 9% in the assay on ATH-8 cell line [3], 0% in the assay with ATH-8 cell line [4] and 5% in the assay with ATH-8 cell line [8]. The Protective effect was 100% in assay [2], 88% in [5], 5% in assay [6] and 100% in assay [7].
`Nc1ncn(C2CCC(CO)O2)c(=O)n1` (stereo unspecified): the figures for the Cytotoxicity in the assay with ATH-8 cell line [3], with ATH-8 cell line [9] and with ATH-8 cell line [11] were 62%, 19% and 13%, respectively. Moreover, the results for the Protective effect in [10], in [5] and in assay [12] were 16%, 38% and 58%, respectively.
In the case of `Nc1ncnc2c1ncn2[C@H]1CC[C@@H](CO)O1`, the Cytotoxicity in the assay with ATH-8 cell line [1] is 6%; with ATH-8 cell line [3], 0%; in the assay with ATH-8 cell line [9], 0%; with ATH-8 cell line [13] it was 0%; in the assay on ATH-8 cell line [11], 0%; in the assay on ATH-8 cell line [16] it was 0%. In addition, the Protective effect was found to be 42% in assay [10]; 100% in assay [5]; 100% in assay [14]; 98% in assay [7]; 100% in assay [15]; 100% in assay [12].
On to `Nc1ncnc2c1ncn2C1CCC(COP(=O)([O-])[O-])O1.[Na+].[Na+]` (stereo unspecified), for which the Cytotoxicity in the assay on ATH-8 cell line [1] was 10%; in the assay with ATH-8 cell line [3], 4%; in the assay on ATH-8 cell line [9], 6%; in the assay on ATH-8 cell line [13] it was 5%; in the assay on ATH-8 cell line [11] it was 2%; with ATH-8 cell line [16], 0%. For the same compound, the Protective effect came to 25% in [10]; 83% in assay [5]; 100% in [14]; 91% in assay [7]; 100% in assay [15]; 100% in [12].
As to `N.N.Nc1ccn(C2CCC(COP(=O)(O)O)O2)c(=O)n1` (stereo unspecified), the Protective effect came out at 13% in assay [2], 9% in assay [18] and 74% in assay [12]. The Cytotoxicity is 7% in the assay on ATH-8 cell line [17], 0% in the assay on ATH-8 cell line [9] and 0% in the assay on ATH-8 cell line [4].
`Nc1nc(=O)n(C2CCC(CO)O2)cc1Br` (stereo unspecified): the Protective effect in [19] was 5%; in [10] it was 6%; in [15], 0%; in [12], 8%. The Cytotoxicity is reported as 14% with ATH-8 cell line [9], 0% in the assay with ATH-8 cell line [13], 14% with ATH-8 cell line [11] and 2% in the assay on ATH-8 cell line [20].
Consider `Nc1ccn([C@H]2CC[C@@H](CO)O2)c(=O)n1` [ZALCITABINE], for which the Cytotoxicity is 0% in the assay with ATH-8 cell line [1], 30% in the assay with ATH-8 cell line [3], 0% with ATH-8 cell line [4] and 0% in the assay with ATH-8 cell line [8]. Moreover, the Protective effect in assay [2] was 97%; in assay [5] it was 77%; in [6] it was 18%; in [7] it was 100%.
With `Cc1cn(C2CCC(COP(=O)([O-])[O-])O2)c(=O)[nH]c1=O.[Na+].[Na+]` (stereo unspecified), the values for the Cytotoxicity in the assay on ATH-8 cell line [3], with ATH-8 cell line [9] and with ATH-8 cell line [13] were 9%, 9% and 10%, respectively. In addition, the Protective effect amounted to 18% in assay [5], 15% in assay [15] and 7% in assay [12].
For `Cc1cn([C@H]2C=C[C@@H](CO)O2)c(=O)[nH]c1=O` [STAVUDINE], the Cytotoxicity in the assay on ATH-8 cell line [3] is 8%; in the assay on ATH-8 cell line [21], 40%; in the assay on ATH-8 cell line [13], 6%; in the assay with ATH-8 cell line [22], 8%; in the assay with ATH-8 cell line [23] it was 30%; in the assay with ATH-8 cell line [26], 53%. In the assay with ATH-8 cell line [16], the Cytotoxicity amounted to 13%. Further, the Protective effect in assay [5] amounted to 9%; in assay [14] it was 19%; in [24] it was 43%; in [25], 68%; in [27], 46%; in assay [15], 77%. The compound further yielded a Protective effect in assay [12] of 3%.
Consider `Cc1cn(C2CCC(CO)O2)c(=O)nc1N` (stereo unspecified), for which the figures for the Cytotoxicity with ATH-8 cell line [17], in the assay with ATH-8 cell line [9] and in the assay on ATH-8 cell line [16] were 23%, 27% and 44%, respectively. The values for the Protective effect in [18], in [14] and in [12] were 2%, 3% and 7%, respectively.

For the origin of these results see ChEMBL document CHEMBL1123740, “Potential anti-AIDS drugs. 2',3'-Dideoxycytidine analogues” (1987).
